From ChEMBL document CHEMBL1157526, “Development of novel beta-amyloid probes based on 3,5-diphenyl-1,2,4-oxadiazole” (Bioorg Med Chem, 2008)

Legend:
[1] = Displacement of [125I]IMPY from amyloid beta (1-42) aggregates
In short: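 Synthetic Aβ(1–42) dissolved at 0.25 mg/mL in 10 mM sodium phosphate, 1 mM EDTA, pH 7.4, aggregated 42 h at 37 °C with gentle constant shaking. Competition against [125I]IMPY (2200 Ci/mmol, >95% radiochemical purity). Filter-bound radioactivity gamma-counted, specific binding under 15% of total. IC50 from displacement curves, Ki by Cheng-Prusoff. Mean ± SEM of 3–6 independent experiments.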

Blood [2] = assay: Biodistribution in ddY mouse blood at 0.5 uCi, iv after 10 mins; assay type: ADME, organism-based; details: in vivo
In short: (§1)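 Normal male-unspecified ddY mice (5-week-old, 22–25 g) given radioiodinated ligand by tail-vein injection, killed at set times post-injection. Organs removed and weighed, radioactivity counted in a gamma counter. Expressed as % injected dose per gram, stomach as % injected dose per organ. Mean (s.d.) of 3–5 animals per time point.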

Heart [3] = assay: Biodistribution in ddY mouse heart at 0.5 uCi, iv after 10 mins; assay type: ADME, organism-based; details: in vivo; in short: as §1
Intestine [4] = assay: Biodistribution in ddY mouse intestine at 0.5 uCi, iv after 30 mins; assay type: ADME, organism-based; details: in vivo, 0.5 h; in short: as §1
Intestine [5] = assay: Biodistribution in ddY mouse intestine at 0.5 uCi, iv after 10 mins; assay type: ADME, organism-based; details: in vivo; in short: as §1
Intestine [6] = assay: Biodistribution in ddY mouse intestine at 0.5 uCi, iv after 2 mins; assay type: ADME, organism-based; details: in vivo; in short: as §1
Kidney [7] = assay: Biodistribution in ddY mouse kidney at 0.5 uCi, iv after 2 mins; assay type: ADME, organism-based; details: in vivo; in short: as §1
Intestine [8] = assay: Biodistribution in ddY mouse intestine at 0.5 uCi, iv after 60 mins; assay type: ADME, organism-based; details: in vivo, 1 h; in short: as §1
Brain [9] = assay: Biodistribution in ddY mouse brain at 0.5 uCi, iv after 60 mins; assay type: ADME, organism-based; details: in vivo, 1 h; in short: as §1
Pancreas [10] = assay: Biodistribution in ddY mouse pancreas at 0.5 uCi, iv after 60 mins; assay type: ADME, organism-based; details: in vivo, 1 h; in short: as §1
Heart [11] = assay: Biodistribution in ddY mouse heart at 0.5 uCi, iv after 60 mins; assay type: ADME, organism-based; details: in vivo, 1 h; in short: as §1
Liver [12] = assay: Biodistribution in ddY mouse liver at 0.5 uCi, iv after 60 mins; assay type: ADME, organism-based; details: in vivo, 1 h; in short: as §1
Pancreas [13] = assay: Biodistribution in ddY mouse pancreas at 0.5 uCi, iv after 2 mins; assay type: ADME, organism-based; details: in vivo; in short: as §1
Pancreas [14] = assay: Biodistribution in ddY mouse pancreas at 0.5 uCi, iv after 10 mins; assay type: ADME, organism-based; details: in vivo; in short: as §1
Kidney [15] = assay: Biodistribution in ddY mouse kidney at 0.5 uCi, iv after 60 mins; assay type: ADME, organism-based; details: in vivo, 1 h; in short: as §1
Spleen [16] = assay: Biodistribution in ddY mouse spleen at 0.5 uCi, iv after 2 mins; assay type: ADME, organism-based; details: in vivo; in short: as §1
Spleen [17] = assay: Biodistribution in ddY mouse spleen at 0.5 uCi, iv after 60 mins; assay type: ADME, organism-based; details: in vivo, 1 h; in short: as §1
Stomach [18] = assay: Biodistribution in ddY mouse stomach at 0.5 uCi, iv after 2 mins; assay type: ADME, organism-based; details: in vivo; in short: as §1
Liver [19] = assay: Biodistribution in ddY mouse liver at 0.5 uCi, iv after 2 mins; assay type: ADME, organism-based; details: in vivo; in short: as §1
Blood [20] = assay: Biodistribution in ddY mouse blood at 0.5 uCi, iv after 2 mins; assay type: ADME, organism-based; details: in vivo; in short: as §1
Liver [21] = assay: Biodistribution in ddY mouse liver at 0.5 uCi, iv after 10 mins; assay type: ADME, organism-based; details: in vivo; in short: as §1
Blood [22] = assay: Biodistribution in ddY mouse blood at 0.5 uCi, iv after 30 mins; assay type: ADME, organism-based; details: in vivo, 0.5 h; in short: as §1
Liver [23] = assay: Biodistribution in ddY mouse liver at 0.5 uCi, iv after 30 mins; assay type: ADME, organism-based; details: in vivo, 0.5 h; in short: as §1
Blood [24] = assay: Biodistribution in ddY mouse blood at 0.5 uCi, iv after 60 mins; assay type: ADME, organism-based; details: in vivo, 1 h; in short: as §1
Stomach [25] = assay: Biodistribution in ddY mouse stomach at 0.5 uCi, iv after 30 mins; assay type: ADME, organism-based; details: in vivo, 0.5 h; in short: as §1
Brain [26] = assay: Biodistribution in ddY mouse brain at 0.5 uCi, iv after 10 mins; assay type: ADME, organism-based; details: in vivo; in short: as §1
Pancreas [27] = assay: Biodistribution in ddY mouse pancreas at 0.5 uCi, iv after 30 mins; assay type: ADME, organism-based; details: in vivo, 0.5 h; in short: as §1
Stomach [28] = assay: Biodistribution in ddY mouse stomach at 0.5 uCi, iv after 10 mins; assay type: ADME, organism-based; details: in vivo; in short: as §1
Brain [29] = assay: Biodistribution in ddY mouse brain at 0.5 uCi, iv after 30 mins; assay type: ADME, organism-based; details: in vivo, 0.5 h; in short: as §1
Kidney [30] = assay: Biodistribution in ddY mouse kidney at 0.5 uCi, iv after 10 mins; assay type: ADME, organism-based; details: in vivo; in short: as §1
Heart [31] = assay: Biodistribution in ddY mouse heart at 0.5 uCi, iv after 30 mins; assay type: ADME, organism-based; details: in vivo, 0.5 h; in short: as §1
Spleen [32] = assay: Biodistribution in ddY mouse spleen at 0.5 uCi, iv after 30 mins; assay type: ADME, organism-based; details: in vivo, 0.5 h; in short: as §1
Spleen [33] = assay: Biodistribution in ddY mouse spleen at 0.5 uCi, iv after 10 mins; assay type: ADME, organism-based; details: in vivo; in short: as §1
Heart [34] = assay: Biodistribution in ddY mouse heart at 0.5 uCi, iv after 2 mins; assay type: ADME, organism-based; details: in vivo; in short: as §1
Brain [35] = assay: Biodistribution in ddY mouse brain at 0.5 uCi, iv after 2 mins; assay type: ADME, organism-based; details: in vivo; in short: as §1
Kidney [36] = assay: Biodistribution in ddY mouse kidney at 0.5 uCi, iv after 30 mins; assay type: ADME, organism-based; details: in vivo, 0.5 h; in short: as §1
Stomach [37] = assay: Biodistribution in ddY mouse stomach at 0.5 uCi, iv after 60 mins; assay type: ADME, organism-based; details: in vivo, 1 h; in short: as §1

Structure (SMILES) | Drug uptake (Blood [2]) [% ID/g] | Drug uptake (Heart [3]) [% ID/g] | Drug uptake (Intestine [4]) [% ID/g] | Drug uptake (Intestine [5]) [% ID/g] | Drug uptake (Intestine [6]) [% ID/g] | Drug uptake (Kidney [7]) [% ID/g] | Drug uptake (Intestine [8]) [% ID/g] | Drug uptake (Brain [9]) [% ID/g] | Drug uptake (Pancreas [10]) [% ID/g] | Drug uptake (Heart [11]) [% ID/g] | Drug uptake (Liver [12]) [% ID/g] | Drug uptake (Pancreas [13]) [% ID/g] | Drug uptake (Pancreas [14]) [% ID/g] | Drug uptake (Kidney [15]) [% ID/g] | Drug uptake (Spleen [16]) [% ID/g] | Drug uptake (Spleen [17]) [% ID/g] | Drug uptake (Stomach [18]) [% ID/organ] | Drug uptake (Liver [19]) [% ID/g] | Drug uptake (Blood [20]) [% ID/g] | Drug uptake (Liver [21]) [% ID/g] | other results
COc1ccc(-c2nc(-c3ccc(I)cc3)no2)cc1 | – | – | – | – | – | – | – | – | – | – | – | – | – | – | – | – | – | – | – | – | Ki [1]: 4.3 nM
CN(C)c1ccc(-c2nc(-c3ccc([125I])cc3)no2)cc1 | 2.41 | 4.81 | 4.12 | 2.4 | 1.59 | 7.83 | 5.37 | 2.32 | 2.47 | 1.24 | 5.15 | 3.17 | 3.8 | 3.31 | 6.26 | 2.41 | 1.28 | 13.94 | 5.42 | 8.27 | Drug uptake (Blood [22]): 1.79 % ID/g; Drug uptake (Liver [23]): 5.89 % ID/g; Drug uptake (Blood [24]): 1.56 % ID/g; Drug uptake (Stomach [25]): 4.8 % ID/organ; Drug uptake (Brain [26]): 1.45 % ID/g; Drug uptake (Pancreas [27]): 2.86 % ID/g; Drug uptake (Stomach [28]): 3.28 % ID/organ; Drug uptake (Brain [29]): 2.23 % ID/g; Drug uptake (Kidney [30]): 7.67 % ID/g; Drug uptake (Heart [31]): 2.2 % ID/g; Drug uptake (Spleen [32]): 3.11 % ID/g; Drug uptake (Spleen [33]): 4.56 % ID/g; Drug uptake (Heart [34]): 11.04 % ID/g; Drug uptake (Brain [35]): 1.07 % ID/g; Drug uptake (Kidney [36]): 4.81 % ID/g; Drug uptake (Stomach [37]): 5.75 % ID/organ
COc1ccc(-c2nc(-c3ccc([125I])cc3)no2)cc1 | 1.63 | 4.44 | 6.62 | 3.53 | 1.7 | 8.77 | 8.21 | 2.01 | 1.45 | 1.35 | 4.44 | 4.55 | 4.94 | 2.95 | 4.41 | 1.34 | 0.62 | 11.92 | 1.96 | 9.35 | Drug uptake (Blood [22]): 1.23 % ID/g; Drug uptake (Liver [23]): 6.13 % ID/g; Drug uptake (Blood [24]): 1.12 % ID/g; Drug uptake (Stomach [25]): 2.46 % ID/organ; Drug uptake (Brain [26]): 2.76 % ID/g; Drug uptake (Pancreas [27]): 2.84 % ID/g; Drug uptake (Stomach [28]): 1.64 % ID/organ; Drug uptake (Brain [29]): 2.82 % ID/g; Drug uptake (Kidney [30]): 6.22 % ID/g; Drug uptake (Heart [31]): 1.84 % ID/g; Drug uptake (Spleen [32]): 2.13 % ID/g; Drug uptake (Spleen [33]): 3.62 % ID/g; Drug uptake (Heart [34]): 11.3 % ID/g; Drug uptake (Brain [35]): 2.06 % ID/g; Drug uptake (Kidney [36]): 3.85 % ID/g; Drug uptake (Stomach [37]): 3.16 % ID/organ
Nc1ccc(-c2nc(-c3ccc(I)cc3)no2)cc1 | – | – | – | – | – | – | – | – | – | – | – | – | – | – | – | – | – | – | – | – | Ki [1]: 14.2 nM
Nc1ccc(-c2nc(-c3ccc([125I])cc3)no2)cc1 | 2.32 | 4.02 | 5.84 | 3.08 | 1.5 | 8.24 | 8.33 | 3.29 | 2.83 | 3.51 | 12.33 | 3.69 | 3.88 | 5.15 | 6.13 | 5.02 | 0.92 | 21.36 | 4.55 | 17.37 | Drug uptake (Blood [22]): 3.09 % ID/g; Drug uptake (Liver [23]): 14.89 % ID/g; Drug uptake (Blood [24]): 2.99 % ID/g; Drug uptake (Stomach [25]): 4.05 % ID/organ; Drug uptake (Brain [26]): 2.48 % ID/g; Drug uptake (Pancreas [27]): 3.36 % ID/g; Drug uptake (Stomach [28]): 1.7 % ID/organ; Drug uptake (Brain [29]): 3.32 % ID/g; Drug uptake (Kidney [30]): 6.94 % ID/g; Drug uptake (Heart [31]): 3.48 % ID/g; Drug uptake (Spleen [32]): 6.89 % ID/g; Drug uptake (Spleen [33]): 8.87 % ID/g; Drug uptake (Heart [34]): 9.29 % ID/g; Drug uptake (Brain [35]): 1.61 % ID/g; Drug uptake (Kidney [36]): 5.86 % ID/g; Drug uptake (Stomach [37]): 5.15 % ID/organ
